Measurements pooled from the literature.
Each line is one published result; the experiments were not run side by side.
Target: Calcium/calmodulin-dependent protein kinase type II subunit beta (CAMK2B, Homo sapiens, UniProt Q13554)

| SMILES | test | conditions | quantity | value |
| --- | --- | --- | --- | --- |
| Cn1cc(-c2cc(F)cc(N3CCn4c(cc5c4CCCC5)C3=O)c2CO)cc(Nc2ccc(N3CCN(C4COC4)CC3)cn2)c1=O | enzyme activity, inhibitor | 0.1 µM | inhibition | 7% |
| C#Cc1n[nH]c2c(-c3cn(C(C)c4ccccn4)c(=O)[nH]c3=O)cc(F)cc12 (centres unmarked) | enzyme activity, inhibitor | 1 µM | inhibition | 4.3% |
| Cc1nn(C)cc1-c1nc2c(N3CCN(Cc4ccc(Cl)cc4)CC3)c(Cl)cnc2[nH]1 | binding, competition with immobilised ligand | 1 µM | remaining binding | 94% |
| C#Cc1n[nH]c2c(-c3cn([C@@H](C)c4ccccc4)c(=O)[nH]c3=O)cc(F)cc12 | enzyme activity, inhibitor | 0.1 µM | inhibition | 6.5% |
| Cn1cc(-c2cccc(N3CCc4c(sc5c4CC(C)(C)C5)C3=O)c2CO)cc(Nc2ccncn2)c1=O | enzyme activity, inhibitor | 1 µM | inhibition | 12% |
| COc1ncccc1-c1cnn2ccc(N3CCN(C(=O)OC(C)C)CC3)nc12 | binding, competition with immobilised ligand | 1 µM | remaining binding | 81% |
| O=c1[nH]c2ccccc2n1C1CCN(Cc2ccc(-c3[nH]c4cc5ncnc5cc4nc3-c3ccccc3)cc2)CC1 | enzyme activity | 0.5 µM | remaining activity | 104% |
| N#CC1(c2ccccn2)CCN(Cc2cc(C(=O)O)c(=O)n3ccccc23)CC1 | cell-free assay, competition with immobilised ligand | 1 µM | remaining binding | 100% |
| CC(C)(C)c1cc(C=C(C#N)C#N)cc(Br)c1O | enzyme activity, inhibitor | 0.5 µM | remaining activity | 99.3% |
| Cn1cncc1[C@@](O)(COc1ccc(C#N)cc1-c1ccc(OC(F)(F)F)cc1)c1ccc(C#N)cc1 | cell-free assay, competition with immobilised ligand | 1 µM | remaining binding | 90% |
| Nc1ncc(-c2nc(N3CCOCC3)nc(N3CCOCC3)n2)c(C(F)F)n1 | binding, competition with immobilised ligand | 10 µM | remaining binding | 69% |
